≈ marks a conversion by molar mass, not a printed value.
How the values were obtained:
Pseudomonas aeruginosa [1] = assay: Antibacterial activity against Pseudomonas aeruginosa YY165 deltamexB mutant assessed as growth inhibition after 20 hrs by microdilution method; format: functional; conditions: YY165, 20 h
Procedure, shortened: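 Broth microdilution per CLSI in cation-adjusted Mueller–Hinton broth; serial 2-fold compound dilutions inoculated with 5 × 10⁴ CFU per well (0.1 mL), incubated 35 °C for 20 h, then MIC scored. Strain YY165 is a MexB deletion mutant lacking the inner-membrane transporter of the MexAB-OprM efflux system.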

Pseudomonas aeruginosa [2] = assay: Antibacterial activity against Pseudomonas aeruginosa PAO1 assessed as growth inhibition after 20 hrs by microdilution method; format: functional; conditions: PAO1, 20 h
Procedure, shortened: (§1)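 Broth microdilution per CLSI in cation-adjusted Mueller-Hinton broth, using serial 2-fold compound dilutions. Each strain was inoculated at 5 × 10⁴ CFU per well in 0.1 mL. Plates were incubated at 35 °C for 20 h, and the MIC was then scored.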

[3] = Inhibition of Staphylococcus aureus MraY by fluorescence assay
Procedure, shortened: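 Purified S. aureus MraY was given UDP-MurNAc-dansylpentapeptide as substrate. Formation of dansylated lipid I was followed by fluorescence enhancement (excitation 355 nm, emission 535 nm).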

Pseudomonas aeruginosa [4] = assay: Antibacterial activity against Pseudomonas aeruginosa ATCC 25619 assessed as growth inhibition after 20 hrs by microdilution method; format: functional; conditions: ATCC 25619, 20 h; procedure, shortened: as §1
Pseudomonas aeruginosa [5] = assay: Antibacterial activity against Pseudomonas aeruginosa ATCC 27853 assessed as growth inhibition after 20 hrs by microdilution method; format: functional; conditions: ATCC 27853, 20 h; procedure, shortened: as §1
Pseudomonas aeruginosa [6] = assay: Antibacterial activity against clinical isolate Pseudomonas aeruginosa SR27156 assessed as growth inhibition after 20 hrs by microdilution method; format: functional; conditions: SR27156, 20 h; procedure, shortened: as §1

| SMILES | MIC (Pseudomonas aeruginosa [1]) [mg/L] | MIC (Pseudomonas aeruginosa [2]) [mg/L] | IC50 [3] [nM] | MIC (Pseudomonas aeruginosa [4]) [mg/L] | MIC (Pseudomonas aeruginosa [5]) [mg/L] | MIC (Pseudomonas aeruginosa [6]) [mg/L] |
| --- | --- | --- | --- | --- | --- | --- |
| CCCCCCCCCCC(=O)N[C@@H](CCCNC(=N)N)C(=O)NCCCN[C@H](C(=O)O)[C@H](O[C@@H]1O[C@H](CN)[C@@H](O)[C@H]1O)[C@H]1O[C@@H](n2ccc(=O)[nH]c2=O)[C@H](O)[C@@H]1O | > 64 | > 64 | 9.8 | 32 (≈ 38.6 µM) | > 64 | > 64 |
| CCCCCCCCCCCCCCC[C@H](NC(=O)[C@H](CCCNC(=N)N)NC(=O)N[C@H](C(=O)O)C(C)C)C(=O)NCCCN[C@H](C(=O)O)[C@H](O[C@@H]1O[C@H](CN)[C@@H](O)[C@H]1O)[C@H]1O[C@@H](n2ccc(=O)[nH]c2=O)[C@H](O)[C@@H]1O | > 64 | > 64 | 0.7 | > 64 | > 64 | > 64 |
| CCCCCCCCCCCCCC(=O)N[C@@H](CCCNC(=N)N)C(=O)NCCCN[C@H](C(=O)O)[C@H](O[C@@H]1O[C@H](CN)[C@@H](O)[C@H]1O)[C@H]1O[C@@H](n2ccc(=O)[nH]c2=O)[C@H](O)[C@@H]1O | 16 (≈ 18.3 µM) | 32 (≈ 36.7 µM) | 2.1 | 16 (≈ 18.3 µM) | 32 (≈ 36.7 µM) | 16 (≈ 18.3 µM) |
| CCCCCCCCCCCCCCC[C@H](NC(=O)c1ccnnc1)C(=O)NCCCN[C@H](C(=O)O)[C@H](O[C@@H]1O[C@H](CN)[C@@H](O)[C@H]1O)[C@H]1O[C@@H](n2ccc(=O)[nH]c2=O)[C@H](O)[C@@H]1O | 64 (≈ 72.8 µM) | > 64 | 13.5 | 64 (≈ 72.8 µM) | > 64 | > 64 |
| CCCCCCCCCCCCCCC[C@H](NC(C)=O)C(=O)NCCCN[C@H](C(=O)O)[C@H](O[C@@H]1O[C@H](CN)[C@@H](O)[C@H]1O)[C@H]1O[C@@H](n2ccc(=O)[nH]c2=O)[C@H](O)[C@@H]1O | 32 (≈ 39.3 µM) | 64 (≈ 78.5 µM) | 2.7 | 32 (≈ 39.3 µM) | > 64 | 64 (≈ 78.5 µM) |
| CCCCCCCCCCCCCCC[C@H](NC(=O)[C@@H](N)CCCSC)C(=O)NCCCN[C@H](C(=O)O)[C@H](O[C@@H]1O[C@H](CN)[C@@H](O)[C@H]1O)[C@H]1O[C@@H](n2ccc(=O)[nH]c2=O)[C@H](O)[C@@H]1O | 16 (≈ 17.4 µM) | > 64 | 8.5 | 16 (≈ 17.4 µM) | 64 (≈ 69.7 µM) | 64 (≈ 69.7 µM) |
| CCCCCCCCCCCCCCC[C@H](NC(=O)[C@@H](N)CCCNC(=N)N)C(=O)NCCCN[C@H](C(=O)O)[C@H](O[C@@H]1O[C@H](CN)[C@@H](O)[C@H]1O)[C@H]1O[C@@H](n2ccc(=O)[nH]c2=O)[C@H](O)[C@@H]1O | 8 (≈ 8.61 µM) | 16 (≈ 17.2 µM) | 2.2 | 8 (≈ 8.61 µM) | 32 (≈ 34.4 µM) | 16 (≈ 17.2 µM) |
| CCCCCCCCCCCCCCC[C@H](N)C(=O)NCCCN[C@H](C(=O)O)[C@H](O[C@@H]1O[C@H](CN)[C@@H](O)[C@H]1O)[C@H]1O[C@@H](n2ccc(=O)[nH]c2=O)[C@H](O)[C@@H]1O | 32 (≈ 41.4 µM) | > 64 | 2.6 | 32 (≈ 41.4 µM) | > 64 | > 64 |
| CCCCCCCCCCCCCCC[C@H](NC(=O)c1cnccn1)C(=O)NCCCN[C@H](C(=O)O)[C@H](O[C@@H]1O[C@H](CN)[C@@H](O)[C@H]1O)[C@H]1O[C@@H](n2ccc(=O)[nH]c2=O)[C@H](O)[C@@H]1O | > 64 | > 64 | 33.1 | 64 (≈ 72.8 µM) | > 64 | > 64 |
| CCCCCCCCCCCCCCC[C@H](NC(=O)[C@@H](N)CCCN)C(=O)NCCCN[C@H](C(=O)O)[C@H](O[C@@H]1O[C@H](CN)[C@@H](O)[C@H]1O)[C@H]1O[C@@H](n2ccc(=O)[nH]c2=O)[C@H](O)[C@@H]1O | 32 (≈ 36.1 µM) | 64 (≈ 72.1 µM) | 3.8 | 32 (≈ 36.1 µM) | 64 (≈ 72.1 µM) | 32 (≈ 36.1 µM) |
| CCCCCCCCCCCCCCC[C@H](NC(=O)[C@H](CCCN)NC(=O)N[C@H](C(=O)O)C(C)C)C(=O)NCCCN[C@H](C(=O)O)[C@H](O[C@@H]1O[C@H](CN)[C@@H](O)[C@H]1O)[C@H]1O[C@@H](n2ccc(=O)[nH]c2=O)[C@H](O)[C@@H]1O | > 64 | > 64 | 0.8 | > 64 | > 64 | > 64 |
| CCCCCCCCCCCCCCC[C@H](NC(=O)c1ccc2ccccc2n1)C(=O)NCCCN[C@H](C(=O)O)[C@H](O[C@@H]1O[C@H](CN)[C@@H](O)[C@H]1O)[C@H]1O[C@@H](n2ccc(=O)[nH]c2=O)[C@H](O)[C@@H]1O | > 64 | > 64 | 105 | > 64 | > 64 | > 64 |
| CCCCCCCCCCCCCCC[C@H](NC(=O)c1ccccn1)C(=O)NCCCN[C@H](C(=O)O)[C@H](O[C@@H]1O[C@H](CN)[C@@H](O)[C@H]1O)[C@H]1O[C@@H](n2ccc(=O)[nH]c2=O)[C@H](O)[C@@H]1O | > 64 | > 64 | 6.4 | 64 (≈ 72.9 µM) | > 64 | > 64 |
| CC(C)CCCC(=O)N[C@@H](CCCNC(=N)N)C(=O)NCCCN[C@H](C(=O)O)[C@H](O[C@@H]1O[C@H](CN)[C@@H](O)[C@H]1O)[C@H]1O[C@@H](n2ccc(=O)[nH]c2=O)[C@H](O)[C@@H]1O | > 64 | > 64 | 225 | > 64 | > 64 | > 64 |
| CCCCCCCCCCCCCCC[C@H](NC(=O)[C@@H](NC(=O)N[C@H](C(=O)O)C(C)C)[C@H]1CCNC(=N)N1)C(=O)NCCCN[C@H](C(=O)O)[C@H](O[C@@H]1O[C@H](CN)[C@@H](O)[C@H]1O)[C@H]1O[C@@H](n2ccc(=O)[nH]c2=O)[C@H](O)[C@@H]1O | > 64 | > 64 | 0.8 | > 64 | > 64 | > 64 |
| CCCCCCCCCCCCCCC[C@H](NC(=O)[C@@H](N)[C@@H]1CCNC(=N)N1)C(=O)NCCCN[C@H](C(=O)O)[C@H](O[C@@H]1O[C@H](CN)[C@@H](O)[C@H]1O)[C@H]1O[C@@H](n2ccc(=O)[nH]c2=O)[C@H](O)[C@@H]1O | 32 (≈ 34.5 µM) | > 64 | 2.4 | > 64 | > 64 | 64 (≈ 69 µM) |
| CCCCCCCCCCCCCCCCNC(=O)[C@@H](NCCCNC(=O)[C@@H](N)CCCNC(=N)N)[C@H](O[C@@H]1O[C@H](CN)[C@@H](O)[C@H]1O)[C@H]1O[C@@H](n2ccc(=O)[nH]c2=O)[C@H](O)[C@@H]1O | 16 (≈ 18.1 µM) | 32 (≈ 36.2 µM) | 12.2 | 16 (≈ 18.1 µM) | 16 (≈ 18.1 µM) | 16 (≈ 18.1 µM) |
| C[C@@H](O)[C@H]1C(=O)N2C(C(=O)O)=C(S[C@@H]3CN[C@H](CNS(N)(=O)=O)C3)[C@H](C)[C@H]12 [DORIPENEM] | 0.25 (≈ 0.595 µM) | 0.5 (≈ 1.19 µM) |  | 0.063 (≈ 0.15 µM) | 0.5 (≈ 1.19 µM) | 0.031 (≈ 0.0737 µM) |
| CCCCCCCCCCCCCCC[C@H](NC(=O)c1cccnc1)C(=O)NCCCN[C@H](C(=O)O)[C@H](O[C@@H]1O[C@H](CN)[C@@H](O)[C@H]1O)[C@H]1O[C@@H](n2ccc(=O)[nH]c2=O)[C@H](O)[C@@H]1O | > 64 | > 64 | 9.6 | 64 (≈ 72.9 µM) | > 64 | > 64 |
| CC(C)C[C@H](NC(=O)[C@@H](NC(=O)N[C@H](C(=O)O)C(C)C)[C@@H]1CCNC(=N)N1)C(=O)NCCCN[C@H](C(=O)O)[C@H](O[C@@H]1O[C@H](CN)[C@@H](O)[C@H]1O)[C@H]1O[C@@H](n2ccc(=O)[nH]c2=O)[C@H](O)[C@@H]1O [MURAMYCIN D2] | 64 (≈ 69.9 µM) | > 64 | 2.8 | 64 (≈ 69.9 µM) | > 64 | 32 (≈ 34.9 µM) |
| N=C(N)NCCCCCC(=O)NCCCCCC(=O)NCCCN[C@H](C(=O)O)[C@H](O[C@@H]1O[C@H](CN)[C@@H](O)[C@H]1O)[C@H]1O[C@@H](n2ccc(=O)[nH]c2=O)[C@H](O)[C@@H]1O | > 64 | > 64 | 1490 | > 64 | > 64 | > 64 |
| CCCCCCCCCCCCCCC[C@H](NC(=O)[C@@H](NC(=O)N[C@H](C(=O)O)C(C)C)[C@@H]1CCNC(=N)N1)C(=O)NCCCN[C@H](C(=O)O)[C@H](O[C@@H]1O[C@H](CN)[C@@H](O)[C@H]1O)[C@H]1O[C@@H](n2ccc(=O)[nH]c2=O)[C@H](O)[C@@H]1O | > 64 | > 64 | 1.1 | > 64 | > 64 | > 64 |
| CCCCCCCCCCCCCCC[C@H](NC(=O)[C@@H](NC(=O)OCc1ccccc1)[C@@H]1CCNC(=N)N1)C(=O)NCCCN[C@H](C(=O)O)[C@H](O[C@@H]1O[C@H](CN)[C@@H](O)[C@H]1O)[C@H]1O[C@@H](n2ccc(=O)[nH]c2=O)[C@H](O)[C@@H]1O | > 64 | > 64 | 4.2 | > 64 | > 64 | > 64 |

Reference: ChEMBL document CHEMBL3286247, “Expansion of Antibacterial Spectrum of Muraymycins toward Pseudomonas aeruginosa” (ACS Med Chem Lett, 2014)
